The results in this text go back to ChEMBL document CHEMBL1133505, “Synthesis and biological evaluation of ceramide analogues with substituted aromatic rings or an allylic fluoride in the sphingoid moiety” (2000).

“And” between values parts separate entries of the source, which are not always exact repeats. Identical values can stand only once. Bounds are passed on as bounds.

What all share (type): functional, Rattus norvegicus, Hippocampus
Test [1] in a line: Inability to reverse inhibitory effect of D-threo-1-phenyl-2-decanoylamino-3-morpholino-1-propanol(PDMP) on accelerated axonal growth of hippocampal neurons, number of axonal branch points/ cell at 51 hour (P value). The method, boiled down:
(§1)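 Rat (E18 Wistar) hippocampal neurons cultured at low density over glia in serum-free N2 MEM. Treated at 48 h with bFGF 1 ng/mL, PDMP 50 μM final (Hepes stock) and with or without analogue 5 μM from ethanol (≤1% final). Axonal branch points/cell counted by phase contrast after glutaraldehyde fixation at 51 h and normalized to 48 h. Mean ± SEM of three cultures, 50 cells × two cover slips; p values vs bFGF or bFGF+PDMP.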

A short description of test [2]: Evaluation for reversing the inhibitory effects of Fumonisin B1(FB1) on accelerated axonal growth of hippocampal neurons. The gist of the method:
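E18 Wistar rat hippocampal neurons, trypsin-dissociated and plated at low density on poly-L-lysine cover slips over a glial monolayer in serum-free N2 MEM. At 48 h: bFGF 1 ng/mL plus FB1 10 μM (Hepes stock) with or without analogue 5 μM (ethanol, ≤1% final). At 51 h, fixed in glutaraldehyde and axonal branch points/cell counted by phase contrast. Values normalized to 48 h; mean ± SEM of three cultures, 50 cells per cover slip, two cover slips per treatment; p values reported.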

A short description of test [3]: Inability to reverse inhibitory effect of D-threo-1-phenyl-2-decanoylamino-3-morpholino-1-propanol(PDMP) on accelerated axonal growth of hippocampal neurons (P value). The method, boiled down:
as §1

In the case of `CCCCCCC/C=C/[C@@H](F)[C@H](CO)NC(=O)CCCCC`, the No. of axonal points in test [1] worked out at 1.12; in test [2], 1.39.
The corresponding values for `CCCCCCC/C=C/[C@H](F)[C@H](CO)NC(=O)CCCCC` are 1.16 and 1.29.
Regarding `CCCCCC(=O)N[C@@H](CO)[C@H](O)/C=C/c1ccc(C)cc1`, in test [2], the No. of axonal points turned out to be 1.46.
Same read-out and setting: the value for `CCCCCc1ccc(/C=C/[C@@H](O)[C@H](CO)NC(C)=O)cc1` was 1.67; that for `CCCCCC(=O)N[C@@H](CO)[C@H](O)/C=C/c1ccc(F)cc1` was 1.5.
Take `CCCCCCCCCCCCC/C=C/[C@@H](O)[C@H](CO)NC(=O)CCCCCNc1ccc([N+](=O)[O-])c2nonc12`: the No. of axonal points in test [1] was 0.86 and 1.08; in test [2] it was <1.66 and 1.46.
For the compound `CCCCCCCCCCCCC/C=C/[C@H](O)[C@H](CO)NC(=O)CCCCCNc1ccc([N+](=O)[O-])c2nonc12`, the No. of axonal points was 0.94 in test [3]; 1.06 in test [1]; <1.01 and <1.06 in test [2].
On to `CCCCCC(=O)N[C@@H](CO)[C@H](O)/C=C/c1ccc(OC)cc1`, for which the No. of axonal points in test [2] amounted to 1.35.
As to `CCCCCC(=O)N[C@@H](CO)[C@H](O)/C=C/c1cccs1`, the No. of axonal points in test [1] was 1.04; in test [2] it was 1.38.
Take `CCCCCc1ccc(/C=C/[C@@H](O)[C@H](CO)NC(=O)CCC)cc1`: the No. of axonal points in test [2] came out at 1.83.
On the same count and under the same terms, the value for `CCCCCC(=O)N[C@@H](CO)[C@H](O)/C=C/c1ccc(CCCCC)cc1` was 1.54; that for `CCCCCCC/C=C/[C@@H](O)[C@H](CO)NC(=O)CCCCC` was 1.43.
As to `CCCCCCC/C=C/[C@H](O)[C@H](CO)NC(=O)CCCCC`, the No. of axonal points in test [2] turned out to be 1.11.
For the compound `CCCCCC(=O)N[C@@H](CO)[C@H](O)/C=C/c1ccccc1`, the values for the No. of axonal points in test [1] and in test [2] were 0.92 and 2.09, respectively.
